Common to all, as to format: cell-based
Test [1] in a line: (§1) Inhibition of human aquaporin 4 M23 isoform expressed in Xenopus laevis oocytes. To be noted: oocyte. The essentials:
(§2)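 hAQP4b cRNA (0.1 µg/µL, 30 nL) or water (sham) injected into oocytes, kept 48 h at 18 C in MBS. Oocytes preincubated 2 h with ligand at 0.1, 1, 5, 10, 20 or 100 µM, 0.1% DMSO final, then diluted with buffer-free hypotonic solution. Swelling imaged every 60 s up to 4 min; n = 5 oocytes. Percent inhibition relative to blank and sham Pf fit sigmoidally for apparent IC50.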

Test [2] has as its system Oocyte. Described as §1. The method in brief: as §2
The subject of test [3] is Oocyte. Description: Inhibition of human aquaporin 4 M23 isoform expressed in Xenopus laevis oocytes at 20 uM. The method in brief: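 Oocytes injected with 30 nL hAQP4b cRNA (0.1 µg/µL) or water sham, cultured 48 h at 18 C in MBS. Exposure to 20 µM compound (0.1% DMSO) for 2 h, then hypotonic challenge by dilution with buffer-free solution of matching inhibitor/DMSO. Oocyte area imaged each 60 s for 4 min, converted to volume. Osmotic permeability-based percent inhibition versus blank and sham; single-tail ANOVA, P < 0.05.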

Regarding `CC1(C)O[C@@H]2[C@@H](CO[C@@]3(COS(N)(=O)=O)OC(C)(C)O[C@@H]23)O1` [TOPIRAMATE], the half-inhibitory concentration (IC50) in test [1] amounted to 10 µM. Also, the Imax with Oocyte [2] is 75%. This molecule gave an inhibition in the test with Oocyte [3] of 67%.
Molecule `NC(=O)N1c2ccccc2C2OC2c2ccccc21` (stereo not drawn) had an inhibition in the test with Oocyte [3] of 40%.
Consider `CC(=O)Nc1nnc(S(N)(=O)=O)s1` [ACETAZOLAMIDE], for which the half-maximal inhibitory concentration (IC50) in test [1] came to 0.86 µM. This molecule displayed an Imax with Oocyte [2] of 86%. In the test on Oocyte [3], this molecule had an inhibition of 78%.
With `NS(=O)(=O)Cc1noc2ccccc12` [ZONISAMIDE], the IC50 in test [1] turned out to be 3.3 µM. The molecule further came in with an Imax in the test with Oocyte [2] of 48%. In addition, the inhibition in the test with Oocyte [3] stood at 48%.
As for `Nc1nnc(-c2cccc(Cl)c2Cl)c(N)n1` [LAMOTRIGINE], the IC50 in test [1] was determined as 8.1 µM. In the test with Oocyte [2], this molecule showed an Imax of 64%. Also, in the test on Oocyte [3], the inhibition was found to be 54%.
Molecule `CCCC(CCC)C(=O)O` yielded an inhibition in the test on Oocyte [3] of 40%.
`O=C1NC(=O)C(c2ccccc2)(c2ccccc2)N1` [PHENYTOIN]: in test [1], it took 9.8 µM to reach half-maximal inhibition (IC50). Further, the Imax in the test on Oocyte [2] amounted to 60%. The molecule further registered an inhibition with Oocyte [3] of 58%.
`NC(=O)N1c2ccccc2CC(=O)c2ccccc21` gave an inhibition in the test with Oocyte [3] of 33%.

What is called IC50 is the concentration needed to halve the response being measured. A lower IC50 goes with greater potency in that assay. Usually inhibition stands for the drop in the measured response relative to a control, in per cent. Low values mean a weak effect, high ones a strong effect.

These data come from ChEMBL document CHEMBL1151775, “Inhibition of aquaporin 4 by antiepileptic drugs” (Bioorg Med Chem, 2009).
